Test results published in publication PMC3356144 (Frontiers in Oncology, 2011).
“Also recorded” adds a separate entry of the source. Values belong to the molecule of their own block, whether it stands above or below them.

Columns and labels:
[1] = target: MLCP purified from pig aorta smooth muscle (Sus scrofa, UniProt P61292); test: MLCP/32P-MLC dephosphorylation inhibition assay; format: biochemical
Method in brief: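 MLCP purified from pig aorta (PP1C plus truncated 60-kDa MYPT1). Substrate was chicken gizzard LC20 pre-labelled with [γ-32P]ATP. Reaction: 0.5 μM 32P-LC20, 50 nM MLCP, 0.1 nM okadaic acid, 1 mM DTT, 0.03% Brij35, 25 mM MOPS pH 7.0, with varied compound. Run 10 min at 30°C, stopped with TCA/BSA, released 32P counted. No-enzyme set as 0% and uninhibited as 100%; duplicates; IC50 by nonlinear regression.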

[2] = Solubility; format: physicochemical
[3] = tested on: LNCaP cells; test: Growth inhibition; format: cell-based, human
Method in brief: (§1)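 LNCaP seeded at 20,000 cells/well overnight in RPMI with 10% FBS, 1% L-glutamine, 1% pen/strep and 0.1 nM DHT. CWR22Rv1 (20,000/well), DU145 and PC-3 (5,000/well) seeded in the same medium without DHT. Treated with test compound in serum-free medium, five wells per concentration, for 48 h; vehicle was 0.001% DMSO. Viability read by WST-8 after 2 h at 450 nm (reference 655 nm). Initial-plating value subtracted, percent growth versus control calculated, GI50 derived; n = 5, SEM.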

[4] = tested on: CWR22Rv1 cells; test: Growth inhibition; format: cell-based; conditions: Homo sapiens, CWR22Rv1, 48 h, CWR22Rv1 (CWR), 48 h treatment
Method in brief: as §1

[5] = tested on: DU145 cells; test: Growth inhibition; format: cell-based; conditions: Homo sapiens, DU-145, 48 h, DU145, 48 h treatment
Method in brief: as §1

[6] = tested on: PC-3 cells; test: Growth inhibition; format: cell-based; conditions: Homo sapiens, PC-3, 48 h, PC-3, 48 h treatment
Method in brief: as §1

[7] = tested on: LNCaP cells; test: BrdU uptake assay, LNCaP; format: cell-based, human; conditions: 1 μM, 24 h
Method in brief: (§2)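 Cells seeded overnight in six-well plates: LNCaP 500,000/well, DU145 and PC-3 200,000/well. Treated with 1 μM test compound in serum-free medium for 24 h, then BrdU pulsed 1 h. Cells trypsinized, fixed in 4% formaldehyde 10 min, permeabilized, and labelled with FITC anti-BrdU 1 h at 25°C. Analysed by flow cytometry against untreated control; n = 3, mean ± SEM.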

[8] = tested on: DU145 cells; test: BrdU uptake assay, DU145; format: cell-based, human; conditions: DU145, 1 μM, 24 h
Method in brief: as §2

[9] = tested on: PC-3 cells; test: BrdU uptake assay, PC-3; format: cell-based, human
Method in brief: as §2

[10] = tested on: PC-3 cells; test: Cell cycle analysis by FACS, PC-3; format: cell-based, human; conditions: 1 μM
Method in brief: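 PC-3 seeded at 200,000 cells/well in six-well plates overnight, then serum-starved 24 h. Treated with 1 μM test compound; controls kept in serum-free medium. Incubated 6, 24 or 48 h, then trypsinized, ethanol-fixed and analysed for cell-cycle distribution by FACS. Values averaged from three independent experiments.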

[11] = tested on: CWR22Rv1 cells; test: Cell cycle analysis by FACS, CWR22RV1; format: cell-based, human; conditions: CWR22RV1, 24 h
[12] = tested on: LNCaP cells; test: Cell cycle analysis by FACS, LNCaP; format: cell-based, human
[13] = tested on: PC-3 cells; test: Analysis of actin disruption; format: cell-based, human
Method in brief: (§3)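 PC-3 seeded at 100,000 cells/dish in RPMI with 10% FBS and left to adhere 48 h. LNCaP seeded at 200,000 cells/dish and left 24 h in RPMI with 10% FBS and 0.1 nM DHT. Medium replaced with test compound (250 nM–5 μM) for 2 h. Cells fixed in 4% formaldehyde 10 min, permeabilized with 0.1% Triton X-100 30 min, stained with Alexa Fluor–phalloidin 10 min, then imaged against untreated controls.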

[14] = tested on: LNCaP cells; test: Analysis of actin disruption; format: cell-based, human; conditions: 2 h, 250 nM up to highest dose 5 μM
Method in brief: as §3

[15] = tested on: PC-3 cells; test: Chemotaxis assay; format: cell-based, human; conditions: IGF-1 attractant
Method in brief: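 96-well Boyden chamber with 8-μm porous membrane. 200,000 PC-3 cells per upper well in serum-free medium with test compound. Lower wells held IGF-1 plus the same compound concentration; serum-free medium served as negative control. Incubated overnight at 37°C, 5% CO2. Membrane fixed and Diff-Quik stained, upper-surface cells scraped off, absorbance read at 595 nm; n = 5, mean ± SEM.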

[16] = tested on: PC-3 cells; test: Cellular morphology after treatment; format: cell-based, human; conditions: PC-3, 1 μM, 24 h
[17] = tested on: human prostate cancer tissue; test: Displacement of 17e staining of prostate tissue by calyculin A; format: binding; conditions: calyculin A 1 μM pretreatment 10 min, then 17e 10 μM 1 h
Method in brief: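 Serial sections of human prostate tissue. One section stained with 10 μM test compound for 1 h. The adjacent section was pretreated with 1 μM calyculin A for 10 min before the same staining. Compound fluorescence intensity imaged and compared between paired sections.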

Chain of MLCP purified from pig aorta smooth muscle (P61292 2-327 limits assumed): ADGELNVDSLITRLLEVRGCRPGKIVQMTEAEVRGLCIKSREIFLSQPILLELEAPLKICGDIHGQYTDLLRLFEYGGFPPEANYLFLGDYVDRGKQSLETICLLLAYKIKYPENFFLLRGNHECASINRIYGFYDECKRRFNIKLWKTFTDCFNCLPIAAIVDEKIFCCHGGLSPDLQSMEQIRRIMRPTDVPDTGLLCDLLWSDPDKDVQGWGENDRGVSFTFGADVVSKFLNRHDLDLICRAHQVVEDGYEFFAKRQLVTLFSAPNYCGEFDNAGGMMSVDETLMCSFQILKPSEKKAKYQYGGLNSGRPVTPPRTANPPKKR

- IC50 [1]: 74 µM
Compound: N=C(N)Nc1nc(-c2ccc(OC(=O)c3ccc(-c4ccccc4)cc3)cc2)cs1 [13a, biphenyl-4-carboxylic acid 4-(2-guanidino-thiazol-4-yl)-phenyl ester]

- IC50 [1]: 12 µM
- Solubility (relative) [2]: much lower solubility than 17e
Compound: COc1cccc(-c2ccc(C(=O)Oc3ccc(-c4csc(NC(=N)N)n4)cc3)cc2)c1 [10a, 3′-methoxy-biphenyl-4-carboxylic acid 4-(2-guanidino-thiazol-4-yl)-phenyl ester]

- Solubility (relative) [2]: much lower solubility than 17e
Compound: N=C(N)Nc1nc(-c2ccc(NC(=O)c3ccc4ccccc4c3)cc2)cs1 [13h, naphthalene-2-carboxylic acid [4-(2-guanidino-thiazol-4-yl)-phenyl]-amide]

- IC50 [1]: 485 µM
Compound: Nc1nc(-c2ccc(OC(=O)c3ccc(-c4ccccc4)cc3)cc2)cs1 [14a, biphenyl-4-carboxylic acid 4-(2-amino-thiazol-4-yl)-phenyl ester]

The next lines start with the molecule.

Compound: COc1ccc(-c2csc(N=C(N)N)n2)cc1 [13m, N-[4-(4-methoxy-phenyl)-thiazol-2-yl]-guanidine]
- IC50 [1]: 840 µM

Compound: CN(C)c1cccc2c(S(=O)(=O)Oc3ccc(-c4csc(NC(=N)N)n4)cc3)cccc12 [17e, 5-dimethylamino-naphthalene-1-sulfonic acid 4-(2-guanidino-thiazol-4-yl)-phenyl ester]
- GI50 of CRPC cell lines compared to AD prostate cells ([3]; CRPC lines (CWR22Rv1, DU145, PC-3) versus LNCaP): four-fold lower
- GI50 ([3]; Homo sapiens, LNCaP, 48 h, 48 h treatment): ~2 µM
- GI50 [4]: ~0.5 µM
- GI50 [5]: ~0.5 µM
- GI50 [6]: ~0.5 µM
- DNA synthesis (BrdU incorporation) [7]: unaffected
- BrdU incorporation compared to control [8]: ~ 40%
- Reduction in DNA synthesis as measured by BrdU uptake ([9]; PC-3): 10 fold
- BrdU incorporation compared to control ([9]; PC-3, 1 μM, 24 h): ~ 10%
- Cell cycle effect ([10]; 6 h): increased S and G2/M populations
- Cell cycle effect ([10]; 24 h): complete cell cycle arrest in the G2/M phase
- Cell death (SubG1 population) ([10]; 48 h): increase in cells death
- Cell cycle effect (G2/M arrest persistence) ([10]; through 48 h): continued unchanged
- Cell cycle effect [11]: G2/M arrest
- Cell cycle effect [12]: little change from control
- Actin disruption compared to control ([13]; PC-3, 2 h, 250 nM, 1 μM and 5 μM): increasing amounts of actin disruption
- Concentration at which actin disruption begins ([13]; PC-3, 2 h treatment): 250 nM
- F-actin disruption [14]: did not show any disruption of the F-actin network; also recorded: no actin disruption; also recorded: did not demonstrate any F-actin disruption
- Migration of PC-3 cells ([15]; 3 μM): reduced to the same level as wells that contained only serum free media
- Migrated cells compared with IGF-1 alone ([15]; 5 μM): three times fewer cells
- Migration of PC-3 cells through the membrane ([15]; increasing drug concentrations): dose dependent decrease
- Solubility (relative) [2]: higher solubility
- Cellular morphology [16]: became more spherical

Compound: COC[C@@H]([C@H](O)[C@H](O)C(=O)NCC[C@H](C)c1nc(/C=C/C[C@@H]2O[C@]3(C[C@@H](O)[C@@H]2C)O[C@H]([C@H](C[C@H](O)[C@H](C)[C@H](O)[C@H](C)/C=C(C)/C(C)=C/C=C/C(C)=C\C#N)OC)[C@H](OP(=O)(O)O)C3(C)C)co1)N(C)C [calyculin A]
- Reduction in fluorescence intensity due to 17e (17e binding) [17]: 60%
